Screens (PubChem BioAssay)
ABHD5 PLIN5 PPI: blocks binding of human ABHD5 to perilipin-5. 0.78% of 360,000 active. inhibition, % at 4 µM. Split G. princeps luciferase complementation, luminescence, 4 h. AID 602281. Q00G26+Q8WTS1;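 active = inhibition above the mean inhibition across every tested compound plus 3 SD, cut at about 22% in these data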;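 note: 0% = DMSO only wells and the 100% control is not disclosed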
APOBEC3A inh: human APOBEC3A DNA deaminase inhibition; inhibition, % at 20 µM; recombinant A3A, FAM/TAMRA ssDNA deamination fluorescence; 0.41% of 330,000 active;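 active = at least 40% inhibition at 20 µM here, with at most 30% in a related deaminase screen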;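 note: plate controls were A3A with DMSO for no effect and wells lacking A3A enzyme for full effect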
Target sequence (P31941 whole entry, looked up): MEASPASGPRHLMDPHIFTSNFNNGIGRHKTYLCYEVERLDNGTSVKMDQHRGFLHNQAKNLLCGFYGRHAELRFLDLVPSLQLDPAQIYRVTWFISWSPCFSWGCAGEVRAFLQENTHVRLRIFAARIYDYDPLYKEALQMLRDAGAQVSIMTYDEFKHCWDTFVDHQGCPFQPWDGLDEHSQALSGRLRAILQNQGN
core dimer inh: blocks dimerization of HCV core protein | TR-FRET GST/Flag-core106 dimerization, 1536-well | inhibition, % at 5 µM | 0.33% of 300,000 active | AID 1899;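 active = inhibition above the mean of all tested compounds plus 3 SD, set per screening campaign, cut at about 45% in these data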
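Assay system – GST-tagged and Flag-tagged HCV core protein residues 1-106 · Quantity – core106 proteins, GST 13.5 nM and Flag 17 nM · Benchmarks – unlabelled core106 and no-GST-core106 wells · Read-out basis – percent inhibition of core106 dimerization signal · Detection – time-resolved FRET, ex 340 nm, em 617 and 671 nm · Schedule – 4 h at 22.5 °C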
NS3 helicase inh: inhibitors of Hepatitis C virus NS3 helicase; NS3 helicase DNA unwinding, Cy5 molecular beacon fluorescence; inhibition, % at 10.9 µM; 0.56% of 290,000 active;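 active = inhibition above the mean of all tested compounds plus 3 SD, set per campaign, cut at about 35% in these data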;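 note: 0% = DMSO wells and 100% = thioflavine S control wells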
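System: HCV NS3 helicase fragment; control set: DMSO and thioflavine S; technique: Cy5 fluorescence at 0 and 60 min, beacon hairpin quenching; reagent: beacon DNA duplex substrate plus ATP; replicates: singlicate; schedule: 1 h reaction at 25 °C, ATP-initiated; medium: MOPS buffer pH 6.5 with MgCl2, DTT, Tween20, BSA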
A3G deaminase: APOBEC3G (human) deaminase inhibition | Q9HC16 | recombinant A3G, ssDNA deamination FAM/TAMRA fluorescence | inhibition, % at 20 µM | 0.28% of 330,000 active | AID 493012;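 active = inhibition of at least 40% at 20 µM, with no more than 30% in the related APOBEC3A deaminase screen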;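 note: plate controls were DMSO wells with A3G for no effect and wells lacking A3G enzyme for full effect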
Target sequence (Q9HC16 whole entry, looked up): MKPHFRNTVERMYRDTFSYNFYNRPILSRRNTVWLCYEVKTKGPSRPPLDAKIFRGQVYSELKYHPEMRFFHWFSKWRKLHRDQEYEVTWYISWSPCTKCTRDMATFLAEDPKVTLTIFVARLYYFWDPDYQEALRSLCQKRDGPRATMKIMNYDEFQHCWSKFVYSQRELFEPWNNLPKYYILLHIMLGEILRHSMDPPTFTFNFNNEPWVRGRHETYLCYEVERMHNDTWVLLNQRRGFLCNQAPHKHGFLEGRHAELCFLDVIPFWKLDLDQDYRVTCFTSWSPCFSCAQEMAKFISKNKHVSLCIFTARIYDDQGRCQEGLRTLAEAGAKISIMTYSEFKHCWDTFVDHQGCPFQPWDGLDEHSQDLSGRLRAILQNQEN
PRMT1 inh: PRMT1 (human) inhibition, primary screen | Q99873 | AID 652257 | 1.3% of 370,000 active | recombinant PRMT1, activity-based probe fluorescence polarization | inhibition, % at 2.79 µM;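 active = inhibition above about 21% made by adding two undisclosed values, limit read from the data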
Numbers without * were called inactive; . = not tested or not shown. Hits are enriched below; roughly 2.9% of the tested compounds scored in any of these assays.

SMILES	ABHD5 PLIN5 PPI	APOBEC3A inh	core dimer inh	NS3 helicase inh	A3G deaminase	PRMT1 inh
CCCC(=O)Nc1nn(C)c2nc3ccc(C)cc3cc12	6	-2	-32	1	-31	-3
CC(C)N(CCNS(=O)(=O)c1ccc(Cl)cc1)C(C)C	5	0	-3	-2	0	1
Cc1[nH]c2ccccc2c1CC(=O)Nc1ccc(Nc2cccnc2)c(-c2ccc(Oc3ccccc3)cc2)c1	.	.	.	.	.	-2
O=C1/C(=C/Nc2ccc3c(c2)OCO3)CCc2ccccc21	-7	-4	-8	1	6	23*
CCN1Cc2nnn(Cc3ccccc3)c2-c2cc(F)ccc2S1(=O)=O	.	.	.	.	.	-2
O=C(c1ccccc1)N1CCOC(O)(c2ccccc2)C1c1ccccc1 (stereo not drawn)	-10	.	.	.	.	2
COc1ccc(OC)c(NC(=O)COC(=O)/C=C/c2ccco2)c1	9	11	.	.	4	23*
O=S(=O)(c1ccc(Oc2ncnc3scc(-c4ccccc4)c23)cc1)N1CCOCC1	3	-3	50*	-2	-5	1
O=C(Cn1c2ccccc2c(=O)c2ccccc21)N/N=C/c1cc([N+](=O)[O-])ccc1N1CCCCCC1	0	3	65*	1	1	5
O=C1C2CC=C(Cl)CC2C(=O)N1CCc1ccccc1 (stereo not drawn)	0	5	8	13	-5	24*
Cc1c(C(=O)NCc2ccco2)oc2ccc(Br)cc12	19	5	.	.	2	2
O=C(O)c1ccc(Cl)c(NC(=S)NC(=O)c2ccccc2[N+](=O)[O-])c1	-4	0	0	5	-4	23*
CC(C)C1Oc2ccccc2N(CC(=O)N(Cc2ccccn2)CC2CCCO2)C1=O (stereo not drawn)	-5	3	-1	-6	-1	-1
Cc1ccc(C)c(C(=O)CCC(=O)Nc2ccc(N3CCN(C)CC3)cc2C)c1	13	-7	.	.	-7	-2
CC(/C=C1\SC(=S)N(NC(=O)c2ccc(C)cc2)C1=O)=C\c1ccccc1	1	-5	67*	9	-7	.
O=C(CCN1CCN(c2ccccc2)CC1)N/N=C/c1ccc(O)c(O)c1O	-15	.	.	18	.	23*
O=C(N/N=C/c1ccco1)c1cccc(N2Cc3ccccc3C2)c1	8	11	63*	8	13	8
C#CCOCCOCCOCCNc1nc(N2CCN(C(=O)CCCCCCCCCCNC(=O)[C@H](CCCCN)n3cc(C)nn3)CC2)nc(N2CCN(C(=O)CCCCCCCCCCNC(=O)[C@@H]([C@H](C)CC)n3cc(CCCCCN)nn3)CC2)n1	45*	-3	12	.	4	.
COC(=O)[C@H](Cc1ccccc1)NC(=O)CC[C@H]1O[C@@H](n2ccc(=O)[nH]c2=O)[C@H](O)[C@@H]1O	1	.	.	.	.	-3
CC[n+]1c(/C=C(\C)OC)sc2ccccc21	0	-2	.	-31	-5	23*
O=C(/C=C/c1ccco1)Nc1nc(-c2ccccn2)cs1	12	21	17	13	18	23*
Cc1ccc(S(=O)(=O)N2CCCCC2)cc1NC(=O)Cn1cnnn1	2	7	-1	-3	1	3
O=C(CN1C(=O)c2ccccc2S1(=O)=O)NCCSCc1c(F)cccc1Cl	-8	3	-6	-2	1	-2
O=C(O)CSCC(=O)Nc1ccc(-c2nc3ccccc3s2)cc1	-3	-4	9	14	-9	36*
COC/C=C/C1=CC2=CC(=O)C(C)(OC(=O)c3cnc4ccccc4n3)C(=O)C2=CN1C(CO)CO (stereo not drawn)	4	0	2	.	-5	7
SMILES	ABHD5 PLIN5 PPI	APOBEC3A inh	core dimer inh	NS3 helicase inh	A3G deaminase	PRMT1 inh
NS(=O)(=O)c1ccc2c(c1)C1C=CCC1C(C1CC=CCC1)N2 (stereo not drawn)	10	3	65*	15	3	37*
O=C1COc2ccc(C(=O)NC3CC3)cc2N1	-3	6	1	5	-12	-2
COc1ccc2[nH]c3c(c2c1)CCNC3=O	5	0	9	.	-6	-1
CCN1CCN(CCNC(=O)c2ccc(/C=C3/Sc4ccccc4N(Cc4cccc(Cl)c4)C3=O)cc2)CC1	22*	6	-8	-39	-1	-2
O=[N+]([O-])c1ccc(/C=N/n2c(-c3ccccc3)n[nH]c2=S)cc1	-3	-3	5	10	36	14
CCOC(=O)COc1ccc2c(=O)c(-c3ccccc3OC)coc2c1	1	0	61*	9	4	-3
CCCS(=O)(=O)NC(=O)C1(C)CCN(C(=O)COc2ccccc2)C1 (stereo not drawn)	-8	.	.	.	.	-3
CCN(CCCNc1cc2c(c(N)c1S(=O)(=O)O)C(=O)c1ccccc1C2=O)c1ccccc1	15	.	.	.	.	23*
Cc1ccc(-n2c(C)cc(/C=N/NC(=O)Cn3c4ccccc4c(=O)c4ccccc43)c2C)cc1	6	-4	68*	27	-3	-1
CC1(C)CC(=O)C2=C(C1)OC1=C(C(=O)CC(C)(C)C1)C2c1ccc(O)c([N+](=O)[O-])c1	0	3	6	-7	-1	3
CCOc1ccc(-c2csc(NC(=O)c3cccc(N4C(=O)CCC4=O)c3)n2)cc1	11	2	7	3	-4	0
Cc1ccc(CNc2ncnc3ccc(-c4ccc(CO)o4)cc23)o1	12	.	.	.	.	25*
O=C(CSc1nc2cc(Cl)ccc2o1)Nc1ccc(N2CCOCC2)cc1	-4	-1	1	1	-2	.
CCOC(=O)[C@]12CCCC=C1N(Cc1ccco1)C(=O)[C@H](CC(=O)N1CCCC1)C2	6	.	.	.	.	7
c1nc(N2CCCC2)c2[nH]cnc2n1	2	1	3	0	-6	2
OC(c1ccccc1)(c1nc(-c2ccccc2)cs1)C(F)(F)F (stereo not drawn)	0	.	.	.	.	4
Cn1c(SCc2ccccc2)nnc1-c1ccncc1	1	8	1	-3	-1	-1
COc1ccccc1-c1noc2c1C(=O)N(C(=O)OC(C)(C)C)CC2	1	.	.	.	.	-6
CCCCOc1ccc(C(=O)NCC(=O)OCCCOC(=O)CNC(=O)c2ccc(OCCCC)cc2)cc1	0	.	.	.	.	8
COc1ccccc1NC(=S)NC(=O)/C=C/c1ccco1	12	11	7	11	2	12
CCOc1ccc(N2C(=O)CC(Sc3ccccc3C(=O)O)C2=O)c([N+](=O)[O-])c1 (stereo not drawn)	19	-4	4	18	-5	68*
CN(C(=O)CSc1ccc2c(c1)OCCO2)c1ccccc1	-3	-3	.	.	-8	7
COC(=O)CCC(C)C1CCC2C3C(OC(C)=O)CC4CC(O)CCC4(C)C3CC(O)C12C (stereo not drawn)	-7	.	.	.	.	-6
C#CCOCCOCCOCCNc1nc(N2CCN(C(=O)CCCCCCCCCCNC(=O)[C@H](CCCCN)n3cc(CCCC(=O)O)nn3)CC2)nc(N2CCN(C(=O)CCCCCCCCCCNC(=O)[C@H](CCCN=C(N)N)n3cc(C[C@@H](C)CC)nn3)CC2)n1	45*	0	-18	.	-3	.
